Measurements from different studies.
Compare with care: the assays were run in different laboratories.
Cell line: MDA-MB-231
Effect on: cell growth or viability

SMILES	technique	time	GI50 [nM]
COc1cc2c(cc1OS(N)(=O)=O)CCN(Cc1ccc(OC)c(OC)c1OC)C2	WST-1	96 h	11900
COc1cccc2c1C(=O)c1c(O)c3c(c(O)c1C2=O)C[C@@](O)(C(=O)CO)C[C@@H]3O[C@H]1C[C@H](N)[C@H](O)[C@H](C)O1	MTT	72 h	53.3
CC(=O)c1c(C)c2cnc(Nc3ccc(N4CCNCC4)cn3)nc2n(C2CCCC2)c1=O	resazurin	–	250
Cc1cc2c(cc1N1C(=O)c3cccc4c(CCCO)ccc(c34)C1=O)n(C)c(=O)n2C (racemic)	resazurin	–	> 10000
COc1cc2c(cc1OS(N)(=O)=O)CCN(Cc1cc(Cl)c(OC)c(OC)c1)C2	WST-1	96 h	40
COc1ccc(OC)c(CN2CCc3cc(O)c(OC)cc3C2)c1	WST-1	96 h	37000
CCOc1c(OC)cc(CN2CCc3cc(OS(N)(=O)=O)c(OC)cc3C2)cc1OC	WST-1	96 h	70
COc1cc2c(cc1O)CC[C@@H]1[C@@H]2CC[C@]2(C)[C@@H](O)CC[C@@H]12	–	48 h	1700
COc1cc2c(cc1O)CCN(Cc1cc(Br)c(OC)c(OC)c1)C2	WST-1	96 h	200
COc1ccc(OC)c(CN2CCc3cc(OS(N)(=O)=O)c(OC)cc3C2)c1	WST-1	96 h	1850
